From ChEMBL document CHEMBL4196108, “5-Aroylindoles Act as Selective Histone Deacetylase 6 Inhibitors Ameliorating Alzheimer's Disease Phenotypes” (J Med Chem, 2018)
The source made the active and inactive calls. The calls are words filed in the database; no cut-off is given here.

What was measured:
[1] = target: T1, Protein deacetylase HDAC6 (Homo sapiens) (UniProt Q9UBN7); experiment: Inhibition of HDAC6 in human SH-SY5Y cells transfected with pCAX FLAG APP and pRK5-EGFP-Tau P301L plasmids assessed as inhibition of Tau P301L mutant phosphorylation at Ser396 residue at 1 uM after 24 hrs by Western blot analysis; format: cell-based
T1 sequence (whole entry): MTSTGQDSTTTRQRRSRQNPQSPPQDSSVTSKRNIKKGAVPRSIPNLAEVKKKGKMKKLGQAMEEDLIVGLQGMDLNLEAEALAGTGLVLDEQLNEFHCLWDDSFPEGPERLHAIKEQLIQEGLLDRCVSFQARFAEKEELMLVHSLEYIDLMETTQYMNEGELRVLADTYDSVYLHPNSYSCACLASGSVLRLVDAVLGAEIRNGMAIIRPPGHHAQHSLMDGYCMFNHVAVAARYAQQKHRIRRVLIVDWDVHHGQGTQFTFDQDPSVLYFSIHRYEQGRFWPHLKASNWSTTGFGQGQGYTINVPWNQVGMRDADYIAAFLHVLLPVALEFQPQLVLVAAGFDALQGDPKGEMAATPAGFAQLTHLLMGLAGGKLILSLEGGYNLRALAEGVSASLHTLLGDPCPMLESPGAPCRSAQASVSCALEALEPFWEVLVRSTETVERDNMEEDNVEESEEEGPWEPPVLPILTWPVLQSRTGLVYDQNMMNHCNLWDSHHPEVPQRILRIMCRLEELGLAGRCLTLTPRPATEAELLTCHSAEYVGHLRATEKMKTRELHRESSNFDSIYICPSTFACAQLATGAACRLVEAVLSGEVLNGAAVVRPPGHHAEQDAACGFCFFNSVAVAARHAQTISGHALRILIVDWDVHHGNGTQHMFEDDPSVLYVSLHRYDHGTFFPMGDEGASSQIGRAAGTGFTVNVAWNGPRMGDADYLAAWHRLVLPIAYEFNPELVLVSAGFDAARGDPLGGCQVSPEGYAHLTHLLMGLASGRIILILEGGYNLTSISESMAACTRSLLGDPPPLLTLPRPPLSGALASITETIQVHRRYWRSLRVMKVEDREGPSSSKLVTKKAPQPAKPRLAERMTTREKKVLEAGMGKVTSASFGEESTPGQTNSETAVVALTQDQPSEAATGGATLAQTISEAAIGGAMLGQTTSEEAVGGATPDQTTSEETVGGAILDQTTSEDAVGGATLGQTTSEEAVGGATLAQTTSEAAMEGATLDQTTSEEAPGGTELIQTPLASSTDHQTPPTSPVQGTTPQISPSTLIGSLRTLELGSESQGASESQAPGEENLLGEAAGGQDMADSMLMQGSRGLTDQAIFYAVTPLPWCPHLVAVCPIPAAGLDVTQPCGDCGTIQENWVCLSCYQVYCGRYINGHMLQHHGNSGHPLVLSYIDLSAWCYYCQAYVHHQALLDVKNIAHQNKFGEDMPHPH
In short: (§1)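 SH-SY5Y or Neuro-2a cells cotransfected 24 h with pCAX APP695 and pRK5-EGFP-Tau P301L, then treated 24 h at 1 µM. 20 µg lysate protein immunoblotted for APP and phospho-tau Ser396/Ser404. Mean ± STD of three independent experiments; Student's t-test.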

[2] = target: T2, Protein deacetylase HDAC6 (Homo sapiens, UniProt Q9UBN7); experiment: Inhibition of human HDAC6 using RHKKAc peptide as substrate
T2 sequence (Q9UBN7 whole entry): T1 sequence (whole entry)

[3] = target: T1, Protein deacetylase HDAC6 (Homo sapiens); experiment: Inhibition of HDAC6 in human SH-SY5Y cells transfected with pCAX FLAG APP and pRK5-EGFP-Tau P301L plasmids assessed as reduction in formed Tau P301L mutant aggregates level at 1 uM after 24 hrs by Western blot analysis; format: cell-based
In short: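 Cotransfected SH-SY5Y cells (1 × 10^7) treated 24 h at 1 µM, lysed in sucrose/HEPES pH 7.2 buffer; 190,000 g supernatant = cytosol. Pellet treated with 5 µM nocodazole, re-spun; residual pellet extracted with sodium carbonate pH 11.5 and washed in 1% SDS to give aggregate fraction. Equal protein by SDS-PAGE immunoblot.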

[4] = target: T1, Protein deacetylase HDAC6 (Homo sapiens); experiment: Inhibition of HDAC6 in human SH-SY5Y cells transfected with pCAX FLAG APP and pRK5-EGFP-Tau P301L plasmids assessed as inhibition of Tau P301L mutant phosphorylation at Ser404 residue at 1 uM after 24 hrs by Western blot analysis; format: cell-based; in short: as §1
[5] = target: T1, Protein deacetylase HDAC6 (Homo sapiens); experiment: (§2) Inhibition of HDAC6 in human SH-SY5Y cells transfected with pCAX FLAG APP and pRK5-EGFP-Tau P301L plasmids assessed as suppression of phosphorylated tau P301L mutant-induced apoptosis by measuring accumulation at sub-G1 phase at 1 uM after 24 hrs by propidium iodide staining-based flow cytometry (reference value: 22.01%); format: cell-based; parameters: scale not given: the % may be the effect or the level left
[6] = Ratio of drug level in brain to plasma in Sprague-Dawley rat at 50 mg/kg, po after 1 hr; format: ADME, organism-based; settings: read-out: BPR
[7] = Toxicity in Balb/c mouse assessed as survival rate at 1000 mg/kg, ip qd administered for 6 days followed by 1 week recovery (reference value: 100%); format: organism-based; settings: in vivo
[8] = target: T1, Protein deacetylase HDAC6 (Homo sapiens); experiment: as §2, with “at 0.01” for “at 1”; format: cell-based; parameters: scale not given: the % may be the effect or the level left
[9] = Plasma concentration in Sprague-Dawley rat at 50 mg/kg, po after 3 hrs by HPLC-MS/MS analysis; format: ADME, organism-based
[10] = Toxicity in Balb/c mouse assessed as survival rate at 100 mg/kg, ip qd administered for 6 days followed by 1 week recovery (reference value: 100%); format: organism-based; settings: in vivo
[11] = Drug uptake in Sprague-Dawley rat brain at 50 mg/kg, po after 3 hrs by HPLC-MS/MS analysis; format: ADME, organism-based; settings: read-out: Drug uptake
Mus musculus [12] = experiment: In vivo inhibition of HDAC6 in 3xTg-AD transgenic mouse brain hippocampal CA1 region assessed as downregulation of […] expression of beta-amyloid at 50 mg/kg, po administered daily for 3 months by Western blot analysis; format: functional, organism-based
Mus musculus [13] = experiment: In vivo inhibition of HDAC6 in scopolamine-treated 3xTg-AD transgenic mouse brain hippocampal CA1 region assessed as increase in acetyl-alpha-tubulin level at 50 mg/kg, po administered daily for 3 months by immunohistochemical analysis; format: functional, organism-based
In short: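 Female 3xTg-AD mice, standard diet to 6 months of age, then 50 mg/kg orally once daily for three months; memantine 30 mg/kg in water as comparator. Brains removed and hippocampal CA1 sections immunostained for acetyl-α-tubulin and phospho-tau Ser396 and Ser404. Mean ± STD; one-way ANOVA.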

[14] = Ratio of drug level in brain to plasma in Sprague-Dawley rat at 50 mg/kg, po after 3 hrs; format: ADME, organism-based; settings: read-out: BPR
[15] = target: T1, Protein deacetylase HDAC6 (Homo sapiens); experiment: Inhibition of HDAC6 in human SH-SY5Y cells transfected with pCAX FLAG APP and pRK5-EGFP-Tau P301L plasmids assessed as increase in polyubiquitinated protein level at 0.01 to 1 uM after 24 hrs by immunoblot analysis; format: cell-based
In short: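 SH-SY5Y cells transfected 24 h with APP695/Tau P301L plasmids, then treated; whole lysates immunoblotted for polyubiquitin complexes.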

inhibition [1] | IC50 [2] | Compound | inhibition [3] | inhibition [4] | Activity [5] | Kp at 1 h [6] | survival [7] | Activity [8] | concentration at 3 h [9] | survival [10] | concentration at 3 h [11] | inhibition (Mus musculus [12]) | inhibition (Mus musculus [13]) | Kp at 3 h [14] | inhibition [15]
Active | 9.25 nM | O=C(NO)c1ccc(Cn2ccc3cc(C(=O)c4ccc(F)cc4)ccc32)cc1 | – | – | – | – | – | – | – | – | – | – | – | – | –
Active | 6.73 nM | O=C(NO)c1ccc(Cn2ccc3cc(C(=O)c4ccc(Cl)cc4)ccc32)cc1 | – | – | – | – | – | – | – | – | – | – | – | – | –

Compound | inhibition [1] | IC50 [2] | inhibition [3] | inhibition [4] | Activity [5] | Kp at 1 h [6] | survival [7] | Activity [8] | concentration at 3 h [9] | survival [10] | concentration at 3 h [11] | inhibition (Mus musculus [12]) | inhibition (Mus musculus [13]) | Kp at 3 h [14] | inhibition [15]
COc1ccc(C(=O)c2ccc3c(ccn3Cc3ccc(C(=O)NO)cc3)c2)cc1 | Active | 3.92 nM | Active | Active | 11.5% | 1.19 | 100% | 15.6% | 7.3 ng/mL | 100% | 6.3 ng/g | Active | Active | 0.86 | Active
